HCV core dimer = inhibitors of HCV core protein dimerization, primary screen, biochemical, TR-FRET, high-throughput | TR-FRET GST/Flag-core106 dimerization, 1536-well | inhibition, % at 5 µM | 300,000 compounds, 0.33% hits | AID 1899, 2009;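 active means inhibition above the mean of all tested compounds plus 3 SD, set per screening campaign, cut at about 45% in these data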
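Test system: GST/Flag-tagged HCV core106 proteins; Medium: KF-containing HEPES buffer, pH 7.45, DTT, CHAPS, BSA; Times: compound-protein-antibody incubation 4 h at 22.5 °C; Detection: TR-FRET 671 and 617 nm emission; Benchmarks: wells lacking GST-core106 and wells with excess unlabelled core106.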
HCV NS3 hel inh = inhibitors of HCV NS3 helicase, primary screen, biochemical, Cy5 molecular beacon fluorescence; inhibition, % at 10.9 µM; 290,000 compounds, 0.56% hits; NS3 helicase DNA unwinding;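 active means inhibition above the mean of all tested compounds plus 3 SD, set per campaign, cut at about 35% in these data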;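 further: 0% = DMSO wells and 100% = thioflavine S control wells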
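System: HCV NS3 helicase fragment; control set: DMSO and thioflavine S; technique: Cy5 fluorescence at 0 and 60 min, beacon hairpin quenching; reagent: beacon DNA duplex substrate plus ATP; replicates: singlicate; schedule: 1 h reaction at 25 °C, ATP-initiated; medium: MOPS buffer pH 6.5 with MgCl2, DTT, Tween20, BSA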
EBNA-1 inh = EBNA-1 DNA-binding inhibitors, primary screen, biochemical, fluorescence polarization; inhibition, % at 14.8 µM; 300,000 compounds, 0.34% hits; AID 1950, 2009; in the data active means inhibition above about 28%
PP1 counter = PP1-alpha phosphatase inhibitors, primary screen, counter-screen for PP5 inhibitor project, biochemical, fluorescence, OMFP substrate, single point; 320,000 compounds, 0.9% hits; purified PP1alpha; inhibition, % at 6.7 µM;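 active means inhibition above the mean inhibition of all tested compounds plus 3 SD, computed separately for each screening campaign, cut at about 15% in these data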
ZTA DNA inh = ZTA (EBV) inhibition in EBNA-1 counter-screen; P03206; ZTA-DNA binding, fluorescence polarization; inhibition, % at 11 µM; 320,000 compounds, 0.15% hits; AID 2234; in the data active means inhibition above about 33%
Target sequence (P03206 whole entry, looked up): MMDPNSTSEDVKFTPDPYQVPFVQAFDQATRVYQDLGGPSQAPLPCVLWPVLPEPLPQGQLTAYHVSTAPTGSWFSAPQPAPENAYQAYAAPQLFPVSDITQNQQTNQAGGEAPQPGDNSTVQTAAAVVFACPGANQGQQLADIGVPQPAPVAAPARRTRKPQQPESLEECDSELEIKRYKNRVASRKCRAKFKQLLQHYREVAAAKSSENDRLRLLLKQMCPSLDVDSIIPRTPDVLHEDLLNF
EBNA-1 confirm = EBNA-1 DNA-binding inhibitors, retest, confirmation, biochemical, fluorescence polarization, triplicate; shares compounds with EBNA-1 inh; Recombinant EBNA-1 DBD, Cy5-DNA fluorescence polarization; inhibition, % at 14.8 µM; 830 compounds, 35% hits;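 active means mean inhibition across replicates above a set limit taken from the earlier primary screen, cut at about 28% in these data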;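 further: plate controls were EBNA-1 protein with DMSO for no effect and wells lacking EBNA-1 for full effect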
ZTA counter trip = EBV Zta DNA binding inhibitors, counter-screen for EBNA-1 inhibitor project, biochemical, fluorescence polarization, triplicate; shares compounds with EBNA-1 inh; Zta-ZRE DNA binding, Cy5 fluorescence polarization; inhibition, % at 11.1 µM; 830 tested, under 10 active; AID 2328, 2010;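 active means mean inhibition over triplicates above a set limit taken from the primary EBNA-1 screen, cut at about 37% in these data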;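 further: purified full length Zta protein with Cy5 labeled ZRE DNA probe; 0% = Zta with DMSO and 100% = wells lacking Zta protein; inhibitors lower polarization by freeing the labeled DNA probe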
PP1 confirm = PP1 phosphatase inhibitors, confirmation, biochemical, fluorescence, OMFP substrate, triplicate; shares compounds with PP1 counter; purified PP1alpha; inhibition, % at 6.7 µM; 1,900 compounds, 52% hits; AID 2358, 2010;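 active means mean PP1 inhibition above a set limit taken from the earlier primary screen, cut at about 15% in these data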
PP5 inh counter = PP5 phosphatase inhibition by PP1 hits, confirmation, counter-screen for PP1 inhibitor project, biochemical, fluorescence, triplicate; shares compounds with PP1 counter; purified PP5c, OMFP fluorescence; inhibition, % at 6.7 µM; 1,900 compounds, 4% hits;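 active means mean PP5 inhibition over triplicate wells above about 9.5% taken from the earlier PP1 screen, limit read from the data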
Target sequence (P53041 whole entry, looked up): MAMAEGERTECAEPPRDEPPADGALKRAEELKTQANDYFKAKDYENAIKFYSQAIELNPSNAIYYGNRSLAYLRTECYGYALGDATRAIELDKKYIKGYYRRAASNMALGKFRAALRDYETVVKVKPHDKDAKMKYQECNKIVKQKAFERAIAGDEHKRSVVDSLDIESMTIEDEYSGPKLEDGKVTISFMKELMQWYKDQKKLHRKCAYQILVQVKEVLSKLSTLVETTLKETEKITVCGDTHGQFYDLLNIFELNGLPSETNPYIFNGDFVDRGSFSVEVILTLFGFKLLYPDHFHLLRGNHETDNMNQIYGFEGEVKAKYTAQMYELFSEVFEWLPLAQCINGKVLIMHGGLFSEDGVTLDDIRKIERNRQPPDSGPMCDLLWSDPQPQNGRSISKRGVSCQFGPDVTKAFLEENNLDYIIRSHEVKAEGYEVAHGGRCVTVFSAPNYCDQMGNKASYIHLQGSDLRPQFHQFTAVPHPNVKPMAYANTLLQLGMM
An asterisk follows results filed as active; . = no result given. In the library only some 1.9% were active in any assay of this set; here they are far more common.

SMILES | HCV core dimer | HCV NS3 hel inh | EBNA-1 inh | PP1 counter | ZTA DNA inh | EBNA-1 confirm | ZTA counter trip | others
Cc1ccc(-c2cc(-c3ccc(F)cc3)c(C#N)c(N)n2)o1 | 31.1 | 8.2 | -3.9 | 3.3 | 10.1 | . | .
COCCN(Cc1cc2cc(C)cc(C)c2nc1Cl)C(=O)Nc1ccccc1 | 5.5 | 4.7 | 56.2* | -0.4 | -12.2 | -8.5 | 3.0
O=C(CNC(=O)c1ccc(N2C(=O)c3ccccc3C2=O)cc1)OCC(=O)c1ccc(Cl)cc1 | 13.8 | -4.0 | 35.9* | -1.8 | 6.3 | 15.1 | 9.0
O=C1c2c(O)cccc2Cc2cccc(O)c21 | 58.5* | . | 30.8* | 35.0* | -18.4 | 16.7 | 10.9 | PP1 confirm=29.3*;PP5 inh counter=-2.5
COc1ccc(NC2c3ccccc3C(=O)N2Cc2ccc3c(c2)OCO3)cc1 (stereo not given) | -0.9 | -2.7 | -3.0 | -0.2 | -14.1 | . | .
O=C1c2ccccc2C(=O)N1C/C=C/c1ccccc1 | -3.0 | 22.5 | 11.9 | 1.3 | 0.2 | . | .
COc1ccc(/C=C2/NC(=O)N(CC(=O)Nc3cccc(C)c3)C2=O)cc1O | -12.6 | -3.5 | 56.4* | -0.1 | 0.3 | 76.2* | -0.9
CCN(CC)S(=O)(=O)c1ccc(C(=O)Nc2nnc(NC(=S)Nc3ccccc3)s2)cc1 | 25.1 | -15.5 | 38.5* | 42.7* | -22.6 | 75.3* | -11.5 | PP1 confirm=28.9*;PP5 inh counter=0.9
Cc1ccccc1OCc1nc(-c2ccc(NC(=O)c3ccc4c(c3)OCO4)cc2)no1 | 16.9 | -7.1 | 28.8* | 8.2 | 4.4 | 39.0* | 25.1
CN=C1SC(CC(=O)Nc2c(C)cccc2C)C(=O)N1/N=C/c1cccs1 (stereo not given) | 7.0 | -16.9 | 35.6* | -2.8 | 4.3 | 5.2 | -4.9
COc1ccc(NC(=O)CSc2nc3nc(C)cc(C)c3c(=O)[nH]2)cc1 | 0.8 | -3.6 | 60.6* | 77.5* | 27.8 | -14.5 | -6.9 | PP1 confirm=-2.5;PP5 inh counter=-2.2
Cc1ccc(C(=O)N2CCC(n3nccc3NC(=O)C3CCOC3)CC2)cc1 (stereo not given) | 0.8 | 2.3 | -4.8 | -5.1 | -0.4 | . | .
O=C(N/C(=C\c1ccc(Br)cc1)c1nc2ccccc2[nH]1)c1ccco1 | -4.0 | 2.0 | 49.0* | 1.7 | 9.1 | 33.2* | 1.9
Cc1cccc(OCc2nnc(SCC(=O)Nc3cc(C)on3)n2C)c1 | -3.1 | -3.4 | 31.0* | 2.3 | -4.5 | 8.3 | 14.3
COC(=O)c1ccc(CN2CCN(Cc3ccc(F)cc3)C(CCO)C2)cc1 (stereo not given) | -4.1 | 2.9 | 5.8 | -0.1 | 5.1 | . | .
Cc1ccc(NC(=O)C2CC(=O)N/C(=N/N=C/c3ccco3)S2)cc1C (stereo not given) | -5.1 | 7.5 | 30.4* | 10.5 | -11.9 | 3.9 | -9.8
NC(=O)c1cc(N)ccc1N1CCCC1 | -27.2 | -1.0 | 25.3 | 13.2 | 7.2 | . | .
Cc1cccc(NC(=O)/C(C#N)=C/c2cn(CC(=O)NCc3ccco3)c3ccccc23)c1C | 8.2 | -18.2 | 35.4* | 13.9 | 0.6 | 29.9* | -1.1
CC(=O)Nc1ccc(S(=O)(=O)NC(CSc2ccc(C(=O)O)cc2[N+](=O)[O-])C(=O)O)cc1 (stereo not given) | -2.1 | 11.4 | 4.1 | -1.2 | 23.4 | . | .
O=C(Nc1ccc(S(=O)(=O)Nc2nccs2)cc1)c1ccc(N2C(=O)c3ccccc3C2=O)cc1 | 53.7* | 29.3 | 61.4* | 27.5* | -2.3 | 24.9 | 30.9 | PP1 confirm=14.8;PP5 inh counter=-1.0
COc1cc2c(cc1OC)CN(C(=O)CN1CCN(S(=O)(=O)c3ccc(C)c(C)c3)CC1)CC2 | 12.1 | -3.4 | 4.0 | -2.5 | -1.1 | . | .
Cc1ccc2c(c1)/C(=C/c1ccco1)C(=O)N2 | -18.5 | -1.9 | 2.6 | 1.1 | -0.5 | . | .
O=C(Cc1cccc2ccccc12)N/N=C/c1ccc(F)cc1 | -3.2 | -12.5 | 0.5 | 2.5 | 1.1 | . | .
COc1ccc(CCNc2ccc(C(CC(N)=O)NC(=O)c3cc(C)cc(C)c3)cc2[N+](=O)[O-])cc1 (stereo not given) | 0.8 | 20.9 | -2.8 | 0.6 | 3.1 | . | .
CC(C)C(=O)Nc1ccc(C(=O)NNC(=O)CCCOc2ccc(Cl)cc2Cl)cc1 | 0.2 | -2.1 | 35.9* | 3.3 | -7.6 | 15.2 | 9.8
SMILES | HCV core dimer | HCV NS3 hel inh | EBNA-1 inh | PP1 counter | ZTA DNA inh | EBNA-1 confirm | ZTA counter trip | others
CCOC(=O)c1cnc2c(ccc3ccccc32)c1NCCO | -4.2 | -0.2 | -6.1 | 0.8 | -20.5 | . | .
O=c1cc(-c2ccc(O)c(-c3c(O)cc(O)c4c(=O)cc(-c5ccc(O)cc5)oc34)c2)oc2cc(O)cc(O)c12 | 2.6 | 4.8 | 33.6* | 30.8* | 2.5 | 29.2* | 19.9 | PP1 confirm=21.1*;PP5 inh counter=-1.9
C=CCNC(=O)c1ccc(Cn2c(=S)[nH]c3cc4c(cc3c2=O)OCO4)cc1 | 4.9 | -6.1 | 32.9* | 25.1* | 4.0 | 0.4 | -0.4 | PP1 confirm=-0.7;PP5 inh counter=-0.4
Cn1c(CNC(=O)C(Cc2ccccc2)NC(=O)c2cccc(F)c2)cc(=O)n(C)c1=O (stereo not given) | -5.4 | 1.4 | -12.1 | 2.6 | 8.1 | . | .
CC(=O)Nc1ccc(NC(=O)c2ccc(NS(=O)(=O)c3cccc4cccnc34)cc2)cc1 | 18.7 | -8.1 | 39.3* | -1.4 | 5.4 | 17.6 | 6.2
COCCNC(=O)c1ccc(-n2c(SCc3cc(F)ccc3F)nc3ccccc3c2=O)cc1 | 5.7 | -1.0 | 39.6* | -2.0 | -8.0 | 9.3 | -4.5
COc1ccc(C(=O)NNC(=O)CSc2nnc(COc3ccc4ccccc4c3)n2C)cc1 | 4.1 | 4.9 | 81.9* | 1.6 | -0.9 | 36.1* | 1.0
COc1ccccc1Nc1nnc(SCC(=O)Nc2cc(C)on2)s1 | 4.3 | 7.3 | 35.3* | 19.2* | -2.5 | 20.9 | 3.9 | PP1 confirm=12.3;PP5 inh counter=-3.7
COc1ccc(N(C)C(=O)c2cn(CC(C)C)c(=O)c3cc(OC)c(OC)cc23)cc1 | 12.4 | -7.2 | -8.1 | -0.7 | 13.8 | . | .
COc1ccc(Cl)cc1NC(=O)CN(C)C(=O)Cn1c(=O)oc2ccccc21 | -0.2 | . | -10.6 | -2.3 | -2.1 | . | .
CC1(C)COCN1S(=O)(=O)c1ccc(C(=O)Nc2nnc(-c3ccc(Cl)s3)o2)cc1 | 6.9 | 3.6 | -1.2 | 12.1 | -13.6 | . | .
Cc1ccc(C(=O)COC(=O)CNC(=O)c2ccc(N3C(=O)c4ccccc4C3=O)cc2)cc1C | -0.5 | -1.6 | 29.0* | -1.2 | 11.4 | 9.7 | 5.7

Compound activity: PubChem BioAssay, The Scripps Research Institute Molecular Screening Center
